ChEMBL document CHEMBL1165950, “Design and synthesis of new potent anticancer pyrazoles with high FLT3 kinase inhibitory selectivity” (Bioorg Med Chem, 2010)

Experiments:
Type in all cases: functional
SF-295 [1] = test: Cytotoxicity against human SF295 cells assessed as cell growth at 10 uM after 48 hrs by sulforhodamine B assay; conditions: SF-295, 48 h, read-out: Activity
SK-MEL-28 [2] = test: Growth inhibition of human SK-MEL-28 cells after 48 hrs by sulforhodamine B assay; conditions: SK-MEL-28, 48 h
In short: (§1)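 NCI 60-cell screen, five-dose mode. Cells grown in RPMI 1640 with 5% FBS and 2 mM L-glutamine and plated at 5000-40,000 cells/well according to doubling time. After 24 h preincubation, a Tz plate was TCA-fixed. Five concentrations (10-fold or 1/2 log dilutions) were applied for 48 h at 37 °C. SRB staining read at 515 nm. IC50 taken from [(Ti-Tz)/(C-Tz)]×100 = 50.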

SK-MEL-28 [3] = test: Cytotoxicity against human SK-MEL-28 cells assessed as cell growth at 10 uM after 48 hrs by sulforhodamine B assay; conditions: SK-MEL-28, 48 h, read-out: Activity
[4] = Cytotoxicity against human […] cells assessed as cell growth at 10 uM after 48 hrs by sulforhodamine B assay; conditions: read-out: Activity
HCC 2998 [5] = test: Cytotoxicity against human HCC2998 cells assessed as cell growth at 100 nM after 48 hrs by sulforhodamine B assay; conditions: HCC 2998, 48 h, read-out: Activity
CCRF-CEM = test: Cytotoxicity against human CCRF-CEM cells assessed as cell growth at 10 uM; conditions: read-out: Activity
In short: (§2)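 Single-dose NCI-60 screen at 10 µM. Cells were grown in RPMI 1640 with 5% FBS and 2 mM L-glutamine, then treated for 48 h at 37 °C. Protein was measured by SRB staining with absorbance at 515 nm. Percentage growth was recorded, and inhibition percentage was calculated as 100 minus growth percentage.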

SK-MEL-28 [6] = test: Cytotoxicity against human SK-MEL-28 cells assessed as cell growth at 0.001 uM after 48 hrs by sulforhodamine B assay; conditions: SK-MEL-28, 48 h, read-out: Activity
SR [7] = test: Cytotoxicity against human SR cells assessed as cell growth at 0.01 uM after 48 hrs by sulforhodamine B assay; conditions: read-out: Activity
HCC 2998 [8] = test: Cytotoxicity against human HCC2998 cells assessed as cell growth at 10 uM after 48 hrs by sulforhodamine B assay; conditions: HCC 2998, 48 h, read-out: Activity
SR [9] = test: Cytotoxicity against human SR cells assessed as cell growth at 0.001 uM after 48 hrs by sulforhodamine B assay; conditions: read-out: Activity
SK-MEL-5 = test: Cytotoxicity against human SK-MEL-5 cells assessed as cell growth at 1 uM after 48 hrs by sulforhodamine B assay; conditions: SK-MEL-5, 48 h, read-out: Activity
RXF 393 [10] = test: Cytotoxicity against human RXF393 cells assessed as cell growth at 10 uM after 48 hrs by sulforhodamine B assay; conditions: RXF 393, 48 h, read-out: Activity
ACHN = test: Cytotoxicity against human ACHN cells assessed as cell growth at 0.01 uM after 48 hrs by sulforhodamine B assay; conditions: read-out: Activity
SF-295 [11] = test: Cytotoxicity against human SF295 cells assessed as cell growth at 100 nM after 48 hrs by sulforhodamine B assay; conditions: SF-295, 48 h, read-out: Activity
RXF 393 [12] = test: Growth inhibition of human RXF393 cells after 48 hrs by sulforhodamine B assay; conditions: RXF 393, 48 h; in short: as §1
MCF7 [13] = test: Cytotoxicity against human MCF7 cells assessed as cell growth at 0.001 uM after 48 hrs by sulforhodamine B assay; conditions: MCF7, 48 h, read-out: Activity
RXF 393 [14] = test: Cytotoxicity against human RXF393 cells assessed as cell growth at 1 uM after 48 hrs by sulforhodamine B assay; conditions: RXF 393, 48 h, read-out: Activity
SK-MEL-28 [15] = test: Cytotoxicity against human SK-MEL-28 cells assessed as cell growth at 100 nM after 48 hrs by sulforhodamine B assay; conditions: SK-MEL-28, 48 h, read-out: Activity
NCI-H226 [16] = test: Growth inhibition of human NCI-H226 cells after 48 hrs by sulforhodamine B assay; conditions: NCI-H226, 48 h; in short: as §1
PC-3 = test: Cytotoxicity against human PC3 cells assessed as cell growth at 10 uM after 48 hrs by sulforhodamine B assay; conditions: PC-3, 48 h, read-out: Activity
MCF7 [17] = test: Cytotoxicity against human MCF7 cells assessed as cell growth at 100 nM after 48 hrs by sulforhodamine B assay; conditions: MCF7, 48 h, read-out: Activity
[18] = Cytotoxicity against human […] cells assessed as cell growth at 10 uM; conditions: read-out: Activity
In short: (§3)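 NCI-60 screen: cells grown in RPMI 1640 with 5% FBS and 2 mM L-glutamine, plated at 5000–40,000 cells/well according to doubling time, and preincubated 24 h at 37 °C, 5% CO2. The single 10 µM dose (DMSO stock) was added, then incubated 48 h. Cells were TCA-fixed and stained with 0.4% SRB, read at 515 nm, and growth % calculated against time-zero and control plates.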

HCT-116 = test: Cytotoxicity against human HCT116 cells assessed as cell growth at 100 nM after 48 hrs by sulforhodamine B assay; conditions: HCT-116, 48 h, read-out: Activity
DU-145 = test: Cytotoxicity against human DU145 cells assessed as cell growth at 0.01 uM after 48 hrs by sulforhodamine B assay; conditions: DU-145, 48 h, read-out: Activity
SR [19] = test: Growth inhibition of human SR cells after 48 hrs by sulforhodamine B assay; in short: as §1
RXF 393 [20] = test: Cytotoxicity against human RXF393 cells assessed as cell growth at 0.001 uM after 48 hrs by sulforhodamine B assay; conditions: RXF 393, 48 h, read-out: Activity
NCI-H226 [21] = test: Cytotoxicity against human NCI-H226 cells assessed as cell growth at 1 uM after 48 hrs by sulforhodamine B assay; conditions: NCI-H226, 48 h, read-out: Activity
MDA-MB-435 = test: Cytotoxicity against human MDA-MB-435 cells assessed as cell growth at 0.01 uM after 48 hrs by sulforhodamine B assay; conditions: MDA-MB-435, 48 h, read-out: Activity
KM12 = test: Cytotoxicity against human KM12 cells assessed as cell growth at 10 uM; conditions: read-out: Activity; in short: as §3
NCI-H226 [22] = test: Cytotoxicity against human NCI-H226 cells assessed as cell growth at 0.01 uM after 48 hrs by sulforhodamine B assay; conditions: NCI-H226, 48 h, read-out: Activity
HOP-92 = test: Cytotoxicity against human HOP92 cells assessed as cell growth at 10 uM; conditions: read-out: Activity; in short: as §2
SR [23] = test: Cytotoxicity against human SR cells assessed as cell growth at 1 uM after 48 hrs by sulforhodamine B assay; conditions: read-out: Activity
HCC 2998 [24] = test: Cytotoxicity against human HCC2998 cells assessed as cell growth at 1 uM after 48 hrs by sulforhodamine B assay; conditions: HCC 2998, 48 h, read-out: Activity
SR [25] = test: Cytotoxicity against human SR cells assessed as cell growth at 100 nM after 48 hrs by sulforhodamine B assay; conditions: read-out: Activity
CAKI-1 = test: Cytotoxicity against human Caki1 cells assessed as cell growth at 1 uM after 48 hrs by sulforhodamine B assay; conditions: CAKI-1, 48 h, read-out: Activity
[26] = read-out: LC50 (the source's name)

Structure (SMILES): Cc1cc(O)cc(-c2nn(CC#N)cc2-c2ccnc(-c3ccc(N(C)C)cc3)c2)c1
- growth at 10 µM (SF-295 [1]): -54%
- GI50 (SK-MEL-28 [2]): 5.22 µM
- TGI (SK-MEL-28 [2]): 32.4 µM
- CC50 (SK-MEL-28 [2]; [26]): > 100 µM
- growth at 10 µM (SK-MEL-28 [3]): -31%
- growth at 10 µM [4]: -28%
- growth at 0.1 µM (HCC 2998 [5]): 87%
- growth at 10 µM (CCRF-CEM): 40.3%
- growth at 0.001 µM (SK-MEL-28 [6]): 102%
- growth at 0.01 µM (SR [7]): 93%
- growth at 10 µM (HCC 2998 [8]): -98%
- growth at 0.001 µM (SR [9]): 93%
- growth at 1 µM (SK-MEL-5): -26%
- growth at 10 µM (RXF 393 [10]): -46%
- growth at 0.01 µM (ACHN): 82%
- growth at 0.1 µM (SF-295 [11]): 78%
- GI50 (RXF 393 [12]): 2.87 µM
- LC50 (concentration killing 50% of the starting cells) (RXF 393 [12]): > 100 µM
- TGI (RXF 393 [12]): 61.4 µM
- growth at 0.001 µM (MCF7 [13]): 97%
- growth at 1 µM (RXF 393 [14]): -32%
- growth at 0.1 µM (SK-MEL-28 [15]): 96%
- GI50 (NCI-H226 [16]): 4.18 µM
- TGI (NCI-H226 [16]): 21.8 µM
- CC50 (NCI-H226 [16]; [26]): > 100 µM
- growth at 10 µM (PC-3): -9%
- growth at 0.1 µM (MCF7 [17]): 50%
- growth at 10 µM [18]: 41.6%
- growth at 0.1 µM (HCT-116): 87%
- growth at 0.01 µM (DU-145): 97%
- GI50 (SR [19]): 2.64 µM
- LC50 (concentration killing 50% of cells) (SR [19]): > 100 µM
- TGI (SR [19]): > 100 µM
- growth at 0.001 µM (RXF 393 [20]): 100%
- growth at 1 µM (NCI-H226 [21]): 19%
- growth at 0.01 µM (MDA-MB-435): 91%
- growth at 10 µM (KM12): 27.3%
- growth at 0.01 µM (NCI-H226 [22]): 94%
- growth at 10 µM (HOP-92): 32.4%
- growth at 1 µM (SR [23]): 17%
- growth at 1 µM (HCC 2998 [24]): 13%
- growth at 0.1 µM (SR [25]): 74%
- growth at 1 µM (CAKI-1): 9%
